From ChEMBL document CHEMBL1123193, “The lysine pathway as a target for a new genera of synthetic antibacterial antibiotics?” (1986)
In brackets after ≈: the same amount, converted by molar mass.

Key:
Escherichia coli [1] = experiment: Compound is evaluated for the inhibition of bacterial growth (Escherichia coli ATCC 9637) in the liquid medium at 5 mmol of amino acid; assay type: functional
Summary of the method: (§1)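 Davis and Mingioli liquid medium, 4.8 mL, inoculated with 0.2 mL of an 18-h liquid culture of the test organism, with 0.1 mL of compound solution added. Growth followed by absorbance at 660 nm. Percent inhibition calculated after 6 h at 37 °C.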

Escherichia coli [2] = experiment: Compound is evaluated for the inhibition of bacterial growth (Escherichia coli ATCC 9637) in the liquid medium at 2 mmol of amino acid; assay type: functional; summary of the method: as §1
Escherichia coli [3] = experiment: Compound is evaluated for the inhibition of bacterial growth (Escherichia coli ATCC 9637) in the liquid medium at 1 mmol of amino acid; assay type: functional; summary of the method: as §1
Escherichia coli [4] = experiment: Percent of inhibition of diaminopimelic acid decarboxylase at 1 mmol of amino acid, 1.05 mmol/L of labeled meso-DAP, and 32 umol/L of PLP
Summary of the method: (§2)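 Enzyme was meso-DAP decarboxylase isolated and purified from E. coli ATCC 9637. Inhibition measured as decarboxylation of labeled meso-DAP in the presence of the test amino acid.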

Escherichia coli [5] = experiment: Percent of inhibition of diaminopimelic acid decarboxylase at 2 mmol of amino acid, 1.05 mmol/L of labeled meso-DAP, and 32 umol/L of PLP; summary of the method: as §2
Escherichia coli [6] = experiment: Minimum inhibitory concentration required for the inhibition of Escherichia coli ATCC 9637; assay type: functional
Summary of the method: (§3)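 Agar dilution on Davis and Mingioli solid medium, supplemented with amino acids where needed. MIC taken as the lowest concentration giving complete growth inhibition, expressed in micrograms.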

Pseudomonas aeruginosa [7] = experiment: Not Plasmodium species; assay type: functional
Escherichia coli [8] = experiment: Percent of inhibition of diaminopimelic acid decarboxylase at 10 mmol of amino acids, 1.05 mmol/L of labeled meso-DAP, and 32 umol/L of PLP; summary of the method: as §2
Escherichia coli [9] = experiment: Percent of inhibition of diaminopimelic acid decarboxylase at 5 mmol of amino acids, 1.05 mmol/L of labeled meso-DAP, and 32 umol/L of PLP; summary of the method: as §2
Escherichia coli [10] = experiment: Percent of inhibition of diaminopimelic acid decarboxylase at 1 mmol of amino acids, 1.05 mmol/L of labeled meso-DAP, and 32 umol/L of PLP; summary of the method: as §2
Escherichia coli [11] = experiment: Percent of inhibition of diaminopimelic acid decarboxylase at 2 mmol of amino acids, 1.05 mmol/L of labeled meso-DAP, and 32 umol/L of PLP; summary of the method: as §2
Escherichia coli [12] = experiment: Minimum inhibitory concentration compared to D-cycloserine, against Escherichia coli DC2; assay type: functional; summary of the method: as §3
Providencia rettgeri = experiment: Minimum inhibitory concentration compared to D-cycloserine, against Proteus rettgeri 53.100; assay type: functional; summary of the method: as §3
Serratia marcescens = experiment: Minimum inhibitory concentration compared to D-cycloserine, against Serratia marcescens A 174; assay type: functional; summary of the method: as §3
Escherichia coli [13] = experiment: Minimum inhibitory concentration compared to D-cycloserine, against Escherichia coli UB 1005; assay type: functional; summary of the method: as §3
Citrobacter freundii = experiment: Minimum inhibitory concentration compared to D-cycloserine, against Citrobacter freundii 55.13; assay type: functional; summary of the method: as §3
Pseudomonas aeruginosa [14] = experiment: Minimum inhibitory concentration compared to D-cycloserine, against Pseudomonas aeruginosa A22; assay type: functional; summary of the method: as §3
Escherichia coli [15] = experiment: Minimum inhibitory concentration compared to D-cycloserine, against Escherichia coli ATCC 9637; assay type: functional; summary of the method: as §3
[16] = tested on: Providencia alcalifaciens; experiment: Minimum inhibitory concentration compared to D-cycloserine, against providencia alcalifaciens 58.62; assay type: functional; summary of the method: as §3
Klebsiella pneumoniae = experiment: Minimum inhibitory concentration compared to D-cycloserine, against Klebsiella pneumoniae 53.153; assay type: functional; summary of the method: as §3
Enterobacter cloacae [17] = experiment: Minimum inhibitory concentration compared to D-cycloserine, against Enterobacter cloacae 60.22
Serratia liquefaciens = experiment: Minimum inhibitory concentration compared to D-cycloserine, against Serratia liquefaciens 52.56; assay type: functional; summary of the method: as §3
[18] = Minimum inhibitory concentration compared to D-cycloserine, against Moraxella glucidolytica 52.90; assay type: functional; summary of the method: as §3
Pseudomonas aeruginosa [19] = experiment: Minimum inhibitory concentration required for the inhibition of Pseudomonas aeruginosa A22; assay type: functional; summary of the method: as §3
Escherichia coli [20] = experiment: Percent of inhibition of diaminopimelic acid decarboxylase at 5 mmol of amino acid, 1.05 mmol/L of labeled meso-DAP, and 32 umol/L of PLP; summary of the method: as §2
Escherichia coli [21] = experiment: Percent of inhibition of diaminopimelic acid decarboxylase at 10 mmol of amino acid, 1.05 mmol/L of labeled meso-DAP, and 32 umol/L of PLP; summary of the method: as §2
Enterobacter cloacae [22] = experiment: Minimum inhibitory concentration compared to D-cycloserine, against Enterobacter cloacae 60.22; remark: listed apart in the source
[23] = Escherichia coli, ATCC 9637, read-out: MIC

NC(/C=C/CC(N)C(=O)O)C(=O)O (stereo unspecified)
Inhibition (Escherichia coli [1]): 0% | Inhibition (Escherichia coli [2]): 0% | Inhibition (Escherichia coli [3]): 0% | inhibition (Escherichia coli [4]): 65% | inhibition (Escherichia coli [5]): 77%

C[C@@H]1O[C@@H]1P(=O)(O)O [FOSFOMYCIN]
MIC (Escherichia coli [6]; [23]): 16 µg/mL (≈ 116 µM) | MIC (Pseudomonas aeruginosa [7]): 32 µg/mL (≈ 232 µM)

C/C(=C/C(N)C(=O)O)CC(N)C(=O)O (stereo unspecified)
inhibition (Escherichia coli [8]): 73% | Inhibition (Escherichia coli [1]): 55% | Inhibition (Escherichia coli [2]): 0% | Inhibition (Escherichia coli [3]): 0% | inhibition (Escherichia coli [9]): 54% | inhibition (Escherichia coli [10]): 17% | inhibition (Escherichia coli [11]): 33%

N[C@@H]1CONC1=O [CYCLOSERINE]
MIC (Escherichia coli [12]): 128 µg/mL (≈ 1250 µM) | MIC (Providencia rettgeri): 128 µg/mL (≈ 1250 µM) | MIC (Serratia marcescens): 128 µg/mL (≈ 1250 µM) | MIC (Escherichia coli [13]): 32 µg/mL (≈ 313 µM) | MIC (Escherichia coli [6]; [23]): 0.25 µg/mL (≈ 2.45 µM) | MIC (Citrobacter freundii): 2 µg/mL (≈ 19.6 µM) | MIC (Pseudomonas aeruginosa [14]): 64 µg/mL (≈ 627 µM) | MIC (Escherichia coli [15]): 0.5 µg/mL (≈ 4.9 µM) | MIC [16]: 8 µg/mL (≈ 78.4 µM) | MIC (Klebsiella pneumoniae): 8 µg/mL (≈ 78.4 µM) | MIC (Enterobacter cloacae [17]): 2 µg/mL (≈ 19.6 µM) | MIC (Pseudomonas aeruginosa [7]): 128 µg/mL (≈ 1250 µM) | MIC (Serratia liquefaciens): 8 µg/mL (≈ 78.4 µM) | MIC [18]: 128 µg/mL (≈ 1250 µM)

C=C(C[C@@H](N)C(=O)O)C[C@@H](N)C(=O)O.C=C(C[C@H](N)C(=O)O)C[C@H](N)C(=O)O
inhibition (Escherichia coli [8]): 20% | MIC (Escherichia coli [12]): 8 µg/mL | MIC (Providencia rettgeri): 64 µg/mL | MIC (Serratia marcescens): 4 µg/mL | MIC (Pseudomonas aeruginosa [19]; Pseudomonas aeruginosa, read-out: MIC): 4 µg/mL | MIC (Escherichia coli [13]): 8 µg/mL | MIC (Escherichia coli [6]): 2 µg/mL | MIC (Citrobacter freundii): 8 µg/mL | MIC (Pseudomonas aeruginosa [14]): 32 µg/mL | MIC (Escherichia coli [15]): 16 µg/mL | MIC [16]: 32 µg/mL | MIC (Klebsiella pneumoniae): 16 µg/mL | MIC (Enterobacter cloacae [17]): 16 µg/mL | inhibition (Escherichia coli [9]): 10% | MIC (Serratia liquefaciens): 4 µg/mL | MIC [18]: 8 µg/mL | inhibition (Escherichia coli [10]): 5%

CC(CC(N)C(=O)O)CC(N)C(=O)O (stereo unspecified)
Inhibition (Escherichia coli [1]): 0% | Inhibition (Escherichia coli [2]): 0% | inhibition (Escherichia coli [20]): 43% | inhibition (Escherichia coli [4]): 12% | inhibition (Escherichia coli [21]): 55%

CC(N)(/C=C/CC(N)C(=O)O)C(=O)O (stereo unspecified)
Inhibition (Escherichia coli [1]): 0% | Inhibition (Escherichia coli [2]): 0% | inhibition (Escherichia coli [4]): 0% | inhibition (Escherichia coli [5]): 0%

C=C(CC(N)C(=O)O)CC(N)C(=O)O (stereo in doubt; 4)
Inhibition (Escherichia coli [1]): 95% | Inhibition (Escherichia coli [2]): 90% | MIC (Escherichia coli [12]): 32 µg/mL (≈ 158 µM) | MIC (Providencia rettgeri): 128 µg/mL (≈ 633 µM) | MIC (Serratia marcescens): 2 µg/mL (≈ 9.89 µM) | Inhibition (Escherichia coli [3]): 90% | MIC (Pseudomonas aeruginosa [19]): 4 µg/mL (≈ 19.8 µM) | MIC (Escherichia coli [13]): 2 µg/mL (≈ 9.89 µM) | MIC (Escherichia coli [6]): 2 µg/mL (≈ 9.89 µM) | MIC (Citrobacter freundii): 16 µg/mL (≈ 79.1 µM) | MIC (Pseudomonas aeruginosa [14]): 16 µg/mL (≈ 79.1 µM) | MIC (Escherichia coli [15]): 32 µg/mL (≈ 158 µM) | MIC [16]: 128 µg/mL (≈ 633 µM) | MIC (Enterobacter cloacae [22]): 16 µg/mL (≈ 79.1 µM) | MIC (Klebsiella pneumoniae): 32 µg/mL (≈ 158 µM) | MIC (Serratia liquefaciens): 2 µg/mL (≈ 9.89 µM) | MIC [18]: 16 µg/mL (≈ 79.1 µM)

C/C(=C\C(N)C(=O)O)CC(N)C(=O)O (stereo unspecified)
Inhibition (Escherichia coli [1]): 50% | Inhibition (Escherichia coli [2]): 21% | Inhibition (Escherichia coli [3]): 0% | inhibition (Escherichia coli [9]): 50% | inhibition (Escherichia coli [11]): 20%
